Compound activity: PubChem BioAssay, several laboratories
This excerpt belongs to a sample that is enriched for hits.
CHOP inh = inhibitors of CHOP induction in ER stress response; CHO-K1 CHOP-promoter luciferase, tunicamycin-induced, 15-18 h; inhibition, % at 10 µM; 3.8% of 220,000 active; AID 2732;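 active means compounds that reduced the stress-induced luciferase reporter signal by more than about 70% of percent inhibition, limit read from the data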;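 further: 0% = tunicamycin plus vehicle and 100% = wells without tunicamycin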
TLR9-MyD88 block = blocks human TLR9 binding to MyD88. Q9NR96+Q99836. CHO BLA complementation TLR9-MyD88, CCF4 FRET ratio. inhibition, % at 4.98 µM. 0.21% of 340,000 active. AID 504734;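 active means inhibition above the mean over all tested compounds plus 3 SD, cut at about 21% in these data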;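 further: 0% = DMSO only wells and 100% = clavulanate BLA inhibitor control wells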
UPR XBP1 act = adaptive UPR (XBP1) activation. CHO-XBP1 luciferase reporter, IRE1-XBP1 UPR activation, luminescence; percent of tunicamycin response, DMSO as zero. activation, % at 20 µM. 0.33% of 330,000 active. AID 463104;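 active means versus positive control, 20 µM dose yields 30% or more activation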;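 further: 100% = tunicamycin at 10 µg/mL and 0% = DMSO only wells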
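incubation = overnight seeding at 37 °C, 6 h compound treatment at 37 °C | assay system = CHO-XBP1 cells stably carrying IRE1-XBP1-driven luciferase reporter | input = 1000 cells per well | detection = luciferase luminescence | dosing = single point, 20 µM final compound, 1% DMSO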
TLR4-MyD88 BLA = inhibitors of human TLR4-MyD88 binding; inhibition, % at 8.4 µM; AID 861; 0.18% of 200,000 active; HeLa CL3-4 TLR4/MyD88 BLA complementation, FRET ratio; in the data active means inhibition above about 25%;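 further: 0% = vehicle and 100% = reference inhibitor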
CHOP UPR activ = apoptotic UPR (CHOP) activation; CHO-CHOP luciferase reporter, luminescence; percent of tunicamycin response over DMSO baseline; activation, % at 10 µM; 0.34% of 330,000 active;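 active means at 10 µM dose, activation of 40% or more, normalized to positive control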;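 further: 100% = tunicamycin at 10 µg/mL and 0% = DMSO alone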
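System: CHO-CHOP luciferase reporter cell line; amount: 500 cells/well; buffer or medium: F12 medium containing 10% fetal bovine serum; incubation: 6 h compound exposure at 37 °C after overnight seeding; measured by: luciferase luminescence after 10 min with Steady-Glo reagent; evaluation: % reporter activation, DMSO baseline versus tunicamycin full activation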
NOD2-RIPK2 inh = NOD2-RIPK2 protein interaction inhibition. 0.38% of 360,000 active. CHO BLA complementation NOD2-RIPK2, CCF4 ratio. inhibition, % at 4.98 µM. O43353. AID 624267; in the data active means inhibition above about 21%;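 further: 0% = vehicle only and 100% = reference blocker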
Target sequence (O43353 whole entry, looked up): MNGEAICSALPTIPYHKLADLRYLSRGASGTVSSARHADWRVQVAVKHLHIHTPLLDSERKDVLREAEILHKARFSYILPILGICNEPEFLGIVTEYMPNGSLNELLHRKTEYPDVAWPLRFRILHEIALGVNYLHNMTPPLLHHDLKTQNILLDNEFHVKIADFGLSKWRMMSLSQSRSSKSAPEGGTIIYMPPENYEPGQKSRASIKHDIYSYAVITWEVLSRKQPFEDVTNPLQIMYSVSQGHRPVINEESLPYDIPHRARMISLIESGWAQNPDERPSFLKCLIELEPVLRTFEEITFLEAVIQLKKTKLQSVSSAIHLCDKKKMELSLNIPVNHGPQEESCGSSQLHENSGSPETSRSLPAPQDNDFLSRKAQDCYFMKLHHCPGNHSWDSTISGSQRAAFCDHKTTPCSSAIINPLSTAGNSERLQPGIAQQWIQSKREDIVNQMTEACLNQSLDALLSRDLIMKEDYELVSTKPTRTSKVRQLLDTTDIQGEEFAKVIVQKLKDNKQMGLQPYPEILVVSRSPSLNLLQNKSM
An asterisk follows results filed as active; nt = no result shown.

SMILES	CHOP inh	TLR9-MyD88 block	UPR XBP1 act	TLR4-MyD88 BLA	CHOP UPR activ	NOD2-RIPK2 inh
CC(C)CNC(=O)C1C(=O)Nc2ccccc2C(=O)N1C1CCCCC1 (stereo not given)	nt	nt	nt	nt	nt	5
C#CCOCCOCCOCCNc1nc(N2CCN(C(=O)CCCCCCCCCCNC(=O)Cn3cc(CCCCCN)nn3)CC2)nc(N2CCN(C(=O)CCCCCCCCCCNC(=O)[C@H]([C@@H](C)CC)n3cc(CCCCN=C(N)N)nn3)CC2)n1	nt	40*	5	nt	0	35*
CC(/C=C/C=C/c1ccccc1)=N/NC(=O)CNc1ccc(C)cc1	82*	9	-3	7	4	4
COc1ccc2nc3ccccc3nc2c1NC(=O)c1ccc(Br)cc1	79*	-22	1	-14	0	-15
COc1cc(/C=C/C(=O)OCC(=O)N(CC(C)C)c2c(N)n(Cc3ccccc3)c(=O)[nH]c2=O)ccc1O	nt	-14	nt	nt	nt	-1
CC(=O)Nc1nc(C)nc(-c2ccccc2OC(C)=O)n1	9	-1	0	15	-1	6
O=C(Nc1ccc(Cl)cc1)OC(CN1CCCCC1)C(F)(F)F (stereo not given)	74*	1	-1	3	-2	-13
Cc1ccc(OCC(=O)NNC(=O)CSc2ncnc3sc(C)c(C)c23)cc1	89*	-2	2	12	-2	-10
O=c1cc(O)nc(SCc2ccccc2)n1-c1ccccc1	8	-3	-1	6	-1	-2
Cc1nc(C(F)(F)F)ccc1C(=O)N1CCC1(C)C(=O)NS(=O)(=O)c1cccc(Cl)c1 (stereo not given)	nt	nt	nt	nt	nt	0
CCCc1ccc(OCc2ccc(C(=O)OC)o2)c(OC)c1	78*	-3	0	-1	3	0
CCOC(=O)c1c(S(=O)(=O)NCC(=O)Nc2ccc(F)cc2)c(C)n(C)c1C	nt	6	-2	nt	0	-11
O=Cc1ccc(N2CCCC2)c([N+](=O)[O-])c1	13	-3	-2	-4	-1	3
CCOCCCNC(=O)c1c(N)n(-c2ccc3c(c2)OCO3)c2nc3ccccc3nc12	73*	-12	0	nt	2	6
COc1ccccc1C(=O)NC(=O)COc1cc(Cl)ccc1Cl	nt	6	-4	nt	1	-9
O=c1ccsc2ccccc12	nt	nt	nt	nt	nt	-7
Cc1nn(C)c(NC(=O)c2ccccc2Cl)c1Br	nt	-4	3	nt	0	-2
CCCn1c(=O)[nH]c(=O)c2c(C(F)(F)F)cc(-c3ccc(C)cc3)nc21	6	3	19	-4	3	-7
CCN=C1SC(CC(=O)Nc2ccc(N3CCOCC3)cc2)C(=O)N1CC (stereo not given)	12	6	4	2	2	-1
CC(C)(C)C1=CC=C(C(C)(C)C)C(=O)C1=O	-105	nt	3	nt	49*	nt
Cc1ccc(SCc2cc(=O)[nH]c(N3CCN(Cc4ccc5c(c4)OCO5)CC3)n2)cc1	75*	-3	-4	0	0	-4
CCOC(=O)C(=CNc1cc(C)ccc1C)C(=O)OCC	88*	-6	1	-5	4	-1
COc1ccc(C(=O)OCc2cc3cccc(C)c3[nH]c2=O)cc1	81*	-3	2	4	-2	-1
CCN(CC)c1c(-c2ccccc2)c2cc(C)ccc2[nH]c1=O	95*	-19	0	-7	2	-7
COc1cccc(-c2nnc3n2N=C(C(C)(C)C)CS3)c1	75*	-7	-2	0	-5	-8
SMILES	CHOP inh	TLR9-MyD88 block	UPR XBP1 act	TLR4-MyD88 BLA	CHOP UPR activ	NOD2-RIPK2 inh
Nc1[nH]n2c(=O)c3c(nc2c1N=Nc1ccccc1)CCCC3	-86	0	3	-10	1	-4
CSc1ccccc1NC(=O)COc1ccc(Cl)cc1	77*	-8	2	-3	9	0
CC(C)CN(CCNC(=O)CC1Oc2ccccc2NC1=O)CC(C)C (stereo not given)	72*	-4	-1	4	0	-6
Cc1ccc2nc(-c3cccc(NS(C)(=O)=O)c3)cc(-c3ccccc3)c2c1	85*	2	0	7	1	6
CC(C)(C)NC(=O)NC(=O)COC(=O)COc1ccc2c(c1)CCC2	85*	7	-2	13	-1	-4
c1ccc2c(c1)OCC(c1nnc3sc(-c4ccc5c(c4)OCO5)nn13)O2 (stereo not given)	86*	-1	3	-8	3	0
Cn1cnc([N+](=O)[O-])c1Oc1cccc2ccccc12	67	2	-2	-14	6	-6
COc1ccc(S(=O)(=O)Nc2ccc3ccccc3c2)cc1C	89*	-3	0	0	0	-14
CCCCNC(=O)CSc1nc2ccccc2n1S(=O)(=O)c1ccc(Br)cc1	23	1	-3	-13	-2	5
CC(C)CN1C(=O)C(=O)N(CC(=O)NCCCc2ccccc2)C1=O	nt	3	nt	nt	nt	-13
CCN(CC)C(=O)N1c2ccccc2Sc2ccccc21	nt	-6	-1	nt	0	-4
Cc1cccc(-c2nnc3sc(-c4ccccc4C)nn23)c1	83*	-1	2	7	2	-8
Cc1cc(C)nc(N2CCCC(C(=O)NCCc3ccccc3F)C2)n1 (stereo not given)	31	4	2	10	0	-2
CCS(=O)(=O)N1Cc2ccccc2CC1C(=O)OCC(=O)Nc1ccc(SC(F)F)cc1 (stereo not given)	93*	0	0	13	0	0
COC(=O)[C@H]1C[C@@]2(O)CN(S(=O)(=O)c3ccc(C)cc3)C[C@@]2(OC(=O)Nc2c(C)noc2C)C[C@H]1C(=O)OC	nt	0	nt	nt	nt	8
Cc1cccc(Nc2nnc(SCC(O)=C(C#N)c3nc4ccccc4[nH]3)s2)c1	nt	4	nt	nt	nt	-9
CCC(=O)N1CCCC1(C)C(=O)Nc1ccc2scnc2c1 (stereo not given)	nt	nt	nt	nt	nt	-3
C[C@@H]1CN([C@@H](C)CO)C(=O)CCCn2nncc2CO[C@H]1CN(C)C(=O)Nc1ccnc(N2CCOCC2)c1	nt	-1	nt	nt	nt	3
CC1CCCCC1NC(=O)NC(=O)COC(=O)c1ccc(OC(F)F)cc1 (stereo not given)	nt	5	0	nt	1	-1
O=C(Nc1nnc(COc2ccccc2)s1)C1CCN(S(=O)(=O)c2ccc(Cl)cc2)CC1	80*	3	0	0	2	2
COc1ccc(NS(=O)(=O)c2ccc(NN=Cc3ccc(C(=O)O)cc3)c([N+](=O)[O-])c2)cc1	nt	nt	-1	nt	-1	nt
COc1ccc(NC(=O)NC23CC4(C)CC(C)(CC(C)(C4)C2)C3)cc1	70*	-2	3	1	-1	-4
COc1cccc(NCc2cc3c(C(C)(C)C)nn(-c4ccccc4)c3[nH]c2=O)c1	71*	9	2	8	2	-12
COc1cc(OC)cc(C(=O)NCC(=O)OCC(=O)/C=C2/N(C)c3ccccc3C2(C)C)c1	61	4	0	-4	-3	0
